Test results published in ChEMBL document CHEMBL1268902, “9-Dihydroerythromycin ethers as motilin agonists--developing structure-activity relationships for potency and safety” (Bioorg Med Chem, 2010).
pEC50: −log10 of the molar value. ≈ marks a conversion by molar mass, not a printed value.

Key:
[1] = Induction of contraction in rabbit smooth muscle; assay type: functional, tissue-based, Oryctolagus cuniculus, Muscle tissue
Summary of the method: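 Rabbit smooth muscle contractility assay; EC50 taken as the concentration giving 50% of maximal possible contraction.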

Streptococcus pneumoniae = test: Antibacterial activity against erythromycin-sensitive Streptococcus pneumoniae ATCC 6301; assay type: functional
Summary of the method: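 MIC determined by growth inhibition; routine screening used the highly erythromycin-sensitive strain S. pneumoniae ATCC6301.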

hERG (KCNH2) [2] = target: T1, hERG (KCNH2) (Homo sapiens, UniProt Q12809); test: Inhibition of human ERG at 30 uM
hERG (KCNH2) [3] = target: T1, hERG (KCNH2); test: Inhibition of human ERG at 300 uM
[4] = Induction of contraction in rabbit smooth muscle at EC90 concentration after three cycles of administration and washout measured after 4th dose; assay type: functional, Oryctolagus cuniculus, Muscle tissue
Summary of the method: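 Rabbit smooth muscle contractility; drug applied at EC90 concentration through three cycles of administration and washout, tachyphylaxis reported as % contractility response then obtained.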

T1 sequence (Q12809 whole entry): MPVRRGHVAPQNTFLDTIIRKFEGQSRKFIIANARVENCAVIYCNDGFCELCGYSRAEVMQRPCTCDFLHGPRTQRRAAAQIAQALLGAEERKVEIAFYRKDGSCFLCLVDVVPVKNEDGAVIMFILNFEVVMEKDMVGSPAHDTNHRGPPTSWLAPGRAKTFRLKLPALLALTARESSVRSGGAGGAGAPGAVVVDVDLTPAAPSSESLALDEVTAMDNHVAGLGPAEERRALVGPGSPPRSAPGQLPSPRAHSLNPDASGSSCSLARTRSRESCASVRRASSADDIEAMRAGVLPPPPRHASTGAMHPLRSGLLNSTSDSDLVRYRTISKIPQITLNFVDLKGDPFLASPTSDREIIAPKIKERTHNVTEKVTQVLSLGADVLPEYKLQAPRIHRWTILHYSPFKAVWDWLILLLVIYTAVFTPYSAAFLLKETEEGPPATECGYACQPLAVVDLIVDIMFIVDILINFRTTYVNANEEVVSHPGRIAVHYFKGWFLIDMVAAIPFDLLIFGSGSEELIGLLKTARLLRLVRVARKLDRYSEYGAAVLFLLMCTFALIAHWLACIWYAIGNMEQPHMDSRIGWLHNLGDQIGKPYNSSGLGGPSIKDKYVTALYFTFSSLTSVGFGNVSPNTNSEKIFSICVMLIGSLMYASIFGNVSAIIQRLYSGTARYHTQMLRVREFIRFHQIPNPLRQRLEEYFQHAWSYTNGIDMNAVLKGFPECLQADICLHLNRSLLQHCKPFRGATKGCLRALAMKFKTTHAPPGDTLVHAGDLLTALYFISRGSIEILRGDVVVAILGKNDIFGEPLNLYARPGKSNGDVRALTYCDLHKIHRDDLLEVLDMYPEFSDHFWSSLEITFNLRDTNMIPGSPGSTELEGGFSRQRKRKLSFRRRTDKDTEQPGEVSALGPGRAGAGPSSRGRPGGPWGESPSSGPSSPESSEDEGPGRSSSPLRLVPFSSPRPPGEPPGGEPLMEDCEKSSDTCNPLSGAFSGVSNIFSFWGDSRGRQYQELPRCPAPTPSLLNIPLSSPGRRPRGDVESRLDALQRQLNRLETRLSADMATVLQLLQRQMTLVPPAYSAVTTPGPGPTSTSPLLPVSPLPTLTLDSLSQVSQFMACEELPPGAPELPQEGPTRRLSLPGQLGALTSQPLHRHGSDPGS

SMILES	pEC50 [1]	MIC (Streptococcus pneumoniae) [mg/L]	inhibition at 30 µM (hERG (KCNH2) [2]) [%]	inhibition at 300 µM (hERG (KCNH2) [3]) [%]	Activity [4] [%]
CC[C@H]1OC(=O)[C@H](C)[C@@H](O[C@H]2C[C@@](C)(OC)[C@@H](O)[C@H](C)O2)[C@H](C)[C@@H](O[C@@H]2O[C@H](C)C[C@H](N(C)C(C)C)[C@H]2O)[C@](C)(O)C[C@@H](C)[C@H](OCCNC(=O)OC)[C@H](C)[C@@H](O)[C@]1(C)O	6.89	128 (≈ 148 µM)	40	95	
CC[C@H]1OC(=O)[C@H](C)[C@@H](O[C@H]2C[C@@](C)(OC)[C@@H](O)[C@H](C)O2)[C@H](C)[C@@H](O[C@@H]2O[C@H](C)C[C@H](N(C)C(C)C)[C@H]2O)[C@](C)(O)C[C@@H](C)[C@H](OCCNC(C)C)[C@H](C)[C@@H](O)[C@]1(C)O	5.70	64 (≈ 75.4 µM)	40	93	
CCCNC(=S)NCCO[C@@H]1[C@H](C)[C@@H](O)[C@](C)(O)[C@@H](CC)OC(=O)[C@H](C)[C@@H](O[C@H]2C[C@@](C)(OC)[C@@H](O)[C@H](C)O2)[C@H](C)[C@@H](O[C@@H]2O[C@H](C)C[C@H](N(C)C(C)C)[C@H]2O)[C@](C)(O)C[C@H]1C	6.68	128 (≈ 141 µM)	53	100	
CC[C@H]1OC(=O)[C@H](C)[C@@H](O[C@H]2C[C@@](C)(OC)[C@@H](O)[C@H](C)O2)[C@H](C)[C@@H](O[C@@H]2O[C@H](C)C[C@H](N(C)C(C)C)[C@H]2O)[C@](C)(O)C[C@@H](C)[C@H](OCc2nc[nH]n2)[C@H](C)[C@@H](O)[C@]1(C)O	7.27	128 (≈ 151 µM)	8	40	97
CC[C@H]1OC(=O)[C@H](C)[C@@H](O[C@H]2C[C@@](C)(OC)[C@@H](O)[C@H](C)O2)[C@H](C)[C@@H](O[C@@H]2O[C@H](C)C[C@H](N(C)C(C)C)[C@H]2O)[C@](C)(O)C[C@@H](C)[C@H](OCCNC(=N)N)[C@H](C)[C@@H](O)[C@]1(C)O	5.44				
CC[C@H]1OC(=O)[C@H](C)[C@@H](O[C@H]2C[C@@](C)(OC)CC(C)O2)[C@H](C)[C@@H](O[C@@H]2O[C@H](C)C[C@H](N(C)CC)[C@H]2O)C2(C)CC(C)=C(O2)[C@H](C)[C@@H](O)[C@H]1C (single isomer, unassigned)	8.15				22
CC[C@H]1OC(=O)[C@H](C)[C@@H](O[C@H]2C[C@@](C)(OC)[C@@H](O)[C@H](C)O2)[C@H](C)[C@@H](O[C@@H]2O[C@H](C)C[C@H](N(C)C(C)C)[C@H]2O)[C@](C)(O)C[C@@H](C)[C@H](OCCNC(C)=O)[C@H](C)[C@@H](O)[C@]1(C)O	7.32	> 128	47	73	94
CC[C@H]1OC(=O)[C@H](C)[C@@H](O[C@H]2C[C@@](C)(OC)[C@@H](O)[C@H](C)O2)[C@H](C)[C@@H](O[C@@H]2O[C@H](C)C[C@H](N(C)C(C)C)[C@H]2O)[C@](C)(O)C[C@@H](C)[C@H](OCc2ccncc2)[C@H](C)[C@@H](O)[C@]1(C)O	6.38	128 (≈ 150 µM)	68	100	
CCOC(=O)NCCO[C@@H]1[C@H](C)[C@@H](O)[C@](C)(O)[C@@H](CC)OC(=O)[C@H](C)[C@@H](O[C@H]2C[C@@](C)(OC)[C@@H](O)[C@H](C)O2)[C@H](C)[C@@H](O[C@@H]2O[C@H](C)C[C@H](N(C)C(C)C)[C@H]2O)[C@](C)(O)C[C@H]1C	7.00	64 (≈ 72.8 µM)	67	100	
CC[C@H]1OC(=O)[C@H](C)[C@@H](O[C@H]2C[C@@](C)(OC)[C@@H](O)[C@H](C)O2)[C@H](C)[C@@H](O[C@@H]2O[C@H](C)C[C@H](N(C)C(C)C)[C@H]2O)[C@](C)(O)C[C@@H](C)[C@H](OCc2c[nH]cn2)[C@H](C)[C@@H](O)[C@]1(C)O	7.20		48	98	
CC[C@H]1OC(=O)[C@H](C)[C@@H](O[C@H]2C[C@@](C)(OC)[C@@H](O)[C@H](C)O2)[C@H](C)[C@@H](O[C@@H]2O[C@H](C)C[C@H](N(C)C(C)C)[C@H]2O)[C@](C)(O)C[C@@H](C)[C@H](OCCNS(C)(=O)=O)[C@H](C)[C@@H](O)[C@]1(C)O	6.62	> 128	12	79	94
CC[C@H]1OC(=O)[C@H](C)[C@@H](O[C@H]2C[C@@](C)(OC)C[C@H](C)O2)[C@H](C)[C@@H](O[C@@H]2O[C@H](C)C[C@H](N(C)C(C)C)[C@H]2O)[C@]2(C)CC(C)=C(O2)[C@H](C)C(=O)[C@]1(C)OC	7.96		84	100	9
CC[C@H]1OC(=O)[C@H](C)[C@@H](O[C@H]2C[C@@](C)(OC)[C@@H](O)[C@H](C)O2)[C@H](C)[C@@H](O[C@@H]2O[C@H](C)C[C@H](N(C)C(C)C)[C@H]2O)[C@](C)(O)C[C@@H](C)[C@H](OCC(=O)NC)[C@H](C)[C@@H](O)[C@]1(C)O	7.24	128 (≈ 153 µM)			89
CC[C@H]1OC(=O)[C@H](C)[C@@H](O[C@H]2C[C@@](C)(OC)[C@@H](O)[C@H](C)O2)[C@H](C)[C@@H](O[C@@H]2O[C@H](C)C[C@H](N(C)C(C)C)[C@H]2O)[C@](C)(O)C[C@@H](C)[C@H](O)[C@H](C)[C@@H](O)[C@]1(C)O [3 9-DIHYDRO-N-DESMETHYL-N-ISOPROPYLERYTHROMYCIN A]	6.59				85
CCNC(=S)NCCO[C@@H]1[C@H](C)[C@@H](O)[C@](C)(O)[C@@H](CC)OC(=O)[C@H](C)[C@@H](O[C@H]2C[C@@](C)(OC)[C@@H](O)[C@H](C)O2)[C@H](C)[C@@H](O[C@@H]2O[C@H](C)C[C@H](N(C)C(C)C)[C@H]2O)[C@](C)(O)C[C@H]1C	6.66	> 120	36	88	
CCNC(=O)NCCO[C@@H]1[C@H](C)[C@@H](O)[C@](C)(O)[C@@H](CC)OC(=O)[C@H](C)[C@@H](O[C@H]2C[C@@](C)(OC)[C@@H](O)[C@H](C)O2)[C@H](C)[C@@H](O[C@@H]2O[C@H](C)C[C@H](N(C)C(C)C)[C@H]2O)[C@](C)(O)C[C@H]1C	7.00	> 128	20	57	88
CC[C@H]1OC(=O)[C@H](C)[C@@H](O[C@H]2C[C@@](C)(OC)[C@@H](O)[C@H](C)O2)[C@H](C)[C@@H](O[C@@H]2O[C@H](C)C[C@H](N(C)C(C)C)[C@H]2O)[C@](C)(O)C[C@@H](C)[C@H](OCCNC(=O)c2ccc3[nH]cnc3c2)[C@H](C)[C@@H](O)[C@]1(C)O	7.43	128 (≈ 135 µM)	71	100	94
CC[C@H]1OC(=O)[C@H](C)[C@@H](O[C@H]2C[C@@](C)(OC)[C@@H](O)[C@H](C)O2)[C@H](C)[C@@H](O[C@@H]2O[C@H](C)C[C@H](N(C)C(C)C)[C@H]2O)[C@](C)(O)C[C@@H](C)[C@H](OCCN)[C@H](C)[C@@H](O)[C@]1(C)O	5.64	128 (≈ 159 µM)	25	76	
CC[C@H]1OC(=O)[C@H](C)[C@@H](O[C@H]2C[C@@](C)(OC)[C@@H](O)[C@H](C)O2)[C@H](C)[C@@H](O[C@@H]2O[C@H](C)C[C@H](N(C)C)[C@H]2O)[C@](C)(O)C[C@@H](C)C(=O)[C@H](C)[C@@H](O)[C@]1(C)O [ERYTHROMYCIN]	5.92				97
CC[C@H]1OC(=O)[C@H](C)[C@@H](O[C@H]2C[C@@](C)(OC)[C@@H](O)[C@H](C)O2)[C@H](C)[C@@H](O[C@@H]2O[C@H](C)C[C@H](N(C)C(C)C)[C@H]2O)[C@](C)(O)C[C@@H](C)[C@H](OCc2nccs2)[C@H](C)[C@@H](O)[C@]1(C)O	6.54	128 (≈ 149 µM)	61	100	
CC[C@H]1OC(=O)[C@H](C)[C@@H](O[C@H]2C[C@@](C)(OC)[C@@H](O)[C@H](C)O2)[C@H](C)[C@@H](O[C@@H]2O[C@H](C)C[C@H](N(C)C(C)C)[C@H]2O)[C@](C)(O)C[C@@H](C)[C@H](OCc2csc(C)n2)[C@H](C)[C@@H](O)[C@]1(C)O	6.32	128 (≈ 146 µM)	63	100	
